Laboratory results as given in ChEMBL document CHEMBL5058577, “EUbOPEN Chemogenomics Library 2 (Multiplex)” (2022).

System: HEK-293T
Assay: Multiplex assay against HEK293T
Format: toxicity, cell-based
Settings: human
Summary of the method: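 Tubulin, mitochondrial-mass and membrane-permeability phenotypes are per cents of healthy-nucleus cells. Cells were gated by CellPathfinder machine learning into Hoechst high-intensity objects or normal cells, normal cells into healthy, pyknosed or fragmented nuclei, and pyknosed cells into mitotic or apoptotic. Before that, live cells stained at seeding with Hoechst33342, BioTracker Green Microtubule Cytoskeleton Dye, MitoTracker Red and Annexin V Alexa Fluor 680 were imaged on a CQ1 microscope at 37°C and 5% CO2 after compound addition.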

[1] = 12 h, 1 µM, compound concentration 1 uM, replicate 1
[2] = 12 h, 1 µM, compound concentration 1 uM, replicate 2
[3] = 12 h, 10 µM, compound concentration 10 uM, replicate 1
[4] = 12 h, 10 µM, compound concentration 10 uM, replicate 2
[5] = 24 h, 1 µM, compound concentration 1 uM, replicate 1
[6] = 24 h, 1 µM, compound concentration 1 uM, replicate 2
[7] = 24 h, 10 µM, compound concentration 10 uM, replicate 1
[8] = 24 h, 10 µM, compound concentration 10 uM, replicate 2
[9] = 48 h, 1 µM, compound concentration 1 uM, replicate 1
[10] = 48 h, 1 µM, compound concentration 1 uM, replicate 2
[11] = 48 h, 10 µM, compound concentration 10 uM, replicate 1
[12] = 48 h, 10 µM, compound concentration 10 uM, replicate 2

With `Cc1ccc(C(C)(O)c2nc3ccccc3s2)c(C)c1` (configuration not stated) the “Population Apoptotic (%)” value [1] was 30%, the “Population Fragmented Nuclei (%)” value [1] was 19% and the “Population Healthy Nuclei (%)” value [1] was 72%. For the same compound, the “Population Hoechst High Intensity Objects (%)” value [1] was 4%, the “Population Membrane Permeable-Phenotype (%)” value [1] was 1% and the “Population Mitochondria Different-Phenotype (%)” value [1] was 36%. The “Population Mitotic Cells (%)” value [1] was 70%, the “Population Normal (%)” value [1] was 95% and the “Population Pyknosed Nuclei (%)” value [1] was 8%. For the same compound, the “Population Tubulin-Different-Phenotype (%)” value [1] was 30%, the “Total Cell Count” value [1] was 483 and the “Population Apoptotic (%)” value [2] was 41%. For the same compound, the “Population Fragmented Nuclei (%)” value [2] was 4%, the “Population Healthy Nuclei (%)” value [2] was 79% and the “Population Hoechst High Intensity Objects (%)” value [2] was 5%. For the same compound, the “Population Membrane Permeable-Phenotype (%)” value [2] was 0%, the “Population Mitochondria Different-Phenotype (%)” value [2] was 63% and the “Population Mitotic Cells (%)” value [2] was 58%. For the same compound, the “Population Normal (%)” value [2] was 94%, the “Population Pyknosed Nuclei (%)” value [2] was 16% and the “Population Tubulin-Different-Phenotype (%)” value [2] was 25%. For the same compound, the “Total Cell Count” value [2] was 308, the “Population Apoptotic (%)” value [3] was 56% and the “Population Fragmented Nuclei (%)” value [3] was 5%. The “Population Healthy Nuclei (%)” value [3] was 82%, the “Population Hoechst High Intensity Objects (%)” value [3] was 8% and the “Population Membrane Permeable-Phenotype (%)” value [3] was 0%. For the same compound, the “Population Mitochondria Different-Phenotype (%)” value [3] was 62%, the “Population Mitotic Cells (%)” value [3] was 43% and the “Population Normal (%)” value [3] was 91%. For the same compound, the “Population Pyknosed Nuclei (%)” value [3] was 12%, the “Population Tubulin-Different-Phenotype (%)” value [3] was 44% and the “Total Cell Count” value [3] was 412. The “Population Apoptotic (%)” value [4] was 36%, the “Population Fragmented Nuclei (%)” value [4] was 7% and the “Population Healthy Nuclei (%)” value [4] was 78%. The “Population Hoechst High Intensity Objects (%)” value [4] was 7%, the “Population Mitochondria Different-Phenotype (%)” value [4] was 72% and the “Population Mitotic Cells (%)” value [4] was 63%. For the same compound, the “Population Normal (%)” value [4] was 92%, the “Population Pyknosed Nuclei (%)” value [4] was 13% and the “Population Tubulin-Different-Phenotype (%)” value [4] was 25%. For the same compound, the “Total Cell Count” value [4] was 318, the “Population Apoptotic (%)” value [5] was 26% and the “Population Fragmented Nuclei (%)” value [5] was 18%. The “Population Healthy Nuclei (%)” value [5] was 73%, the “Population Hoechst High Intensity Objects (%)” value [5] was 3% and the “Population Membrane Permeable-Phenotype (%)” value [5] was 1%. The “Population Mitochondria Different-Phenotype (%)” value [5] was 15%, the “Population Mitotic Cells (%)” value [5] was 73% and the “Population Normal (%)” value [5] was 96%. For the same compound, the “Population Pyknosed Nuclei (%)” value [5] was 8%, the “Population Tubulin-Different-Phenotype (%)” value [5] was 11% and the “Total Cell Count” value [5] was 645. The “Population Apoptotic (%)” value [6] was 32%, the “Population Fragmented Nuclei (%)” value [6] was 6% and the “Population Healthy Nuclei (%)” value [6] was 85%. For the same compound, the “Population Membrane Permeable-Phenotype (%)” value [6] was 0%, the “Population Mitochondria Different-Phenotype (%)” value [6] was 36% and the “Population Mitotic Cells (%)” value [6] was 67%. For the same compound, the “Population Pyknosed Nuclei (%)” value [6] was 7%, the “Population Tubulin-Different-Phenotype (%)” value [6] was 16% and the “Total Cell Count” value [6] was 447. The “Population Apoptotic (%)” value [7] was 28%, the “Population Fragmented Nuclei (%)” value [7] was 6% and the “Population Healthy Nuclei (%)” value [7] was 82%. For the same compound, the “Population Hoechst High Intensity Objects (%)” value [7] was 8%, the “Population Membrane Permeable-Phenotype (%)” value [7] was 0% and the “Population Mitochondria Different-Phenotype (%)” value [7] was 42%. For the same compound, the “Population Mitotic Cells (%)” value [7] was 71%, the “Population Normal (%)” value [7] was 91% and the “Population Pyknosed Nuclei (%)” value [7] was 11%. For the same compound, the “Population Tubulin-Different-Phenotype (%)” value [7] was 34%, the “Total Cell Count” value [7] was 487 and the “Population Apoptotic (%)” value [8] was 36%. For the same compound, the “Population Fragmented Nuclei (%)” value [8] was 10%, the “Population Healthy Nuclei (%)” value [8] was 78% and the “Population Hoechst High Intensity Objects (%)” value [8] was 6%. For the same compound, the “Population Mitochondria Different-Phenotype (%)” value [8] was 63%, the “Population Mitotic Cells (%)” value [8] was 63% and the “Population Normal (%)” value [8] was 93%. The “Population Pyknosed Nuclei (%)” value [8] was 10%, the “Population Tubulin-Different-Phenotype (%)” value [8] was 23% and the “Total Cell Count” value [8] was 379. The “Population Apoptotic (%)” value [9] was 17%, the “Population Fragmented Nuclei (%)” value [9] was 20% and the “Population Healthy Nuclei (%)” value [9] was 73%. The “Population Hoechst High Intensity Objects (%)” value [9] was 2%, the “Population Membrane Permeable-Phenotype (%)” value [9] was 1% and the “Population Mitochondria Different-Phenotype (%)” value [9] was 15%. The “Population Mitotic Cells (%)” value [9] was 82%, the “Population Normal (%)” value [9] was 97% and the “Population Pyknosed Nuclei (%)” value [9] was 5%. The “Population Tubulin-Different-Phenotype (%)” value [9] was 12%, the “Total Cell Count” value [9] was 964 and the “Population Apoptotic (%)” value [10] was 34%. For the same compound, the “Population Fragmented Nuclei (%)” value [10] was 13%, the “Population Healthy Nuclei (%)” value [10] was 78% and the “Population Hoechst High Intensity Objects (%)” value [10] was 3%. The “Population Mitochondria Different-Phenotype (%)” value [10] was 22%, the “Population Mitotic Cells (%)” value [10] was 65% and the “Population Normal (%)” value [10] was 96%. For the same compound, the “Population Pyknosed Nuclei (%)” value [10] was 8%, the “Population Tubulin-Different-Phenotype (%)” value [10] was 11% and the “Total Cell Count” value [10] was 621. For the same compound, the “Population Apoptotic (%)” value [11] was 33%, the “Population Fragmented Nuclei (%)” value [11] was 14% and the “Population Healthy Nuclei (%)” value [11] was 76%. The “Population Hoechst High Intensity Objects (%)” value [11] was 2%, the “Population Membrane Permeable-Phenotype (%)” value [11] was 0% and the “Population Mitochondria Different-Phenotype (%)” value [11] was 28%. The “Population Mitotic Cells (%)” value [11] was 66%, the “Population Normal (%)” value [11] was 97% and the “Population Pyknosed Nuclei (%)” value [11] was 9%. For the same compound, the “Population Tubulin-Different-Phenotype (%)” value [11] was 18%, the “Total Cell Count” value [11] was 713 and the “Population Apoptotic (%)” value [12] was 50%. The “Population Fragmented Nuclei (%)” value [12] was 13%, the “Population Healthy Nuclei (%)” value [12] was 80% and the “Population Hoechst High Intensity Objects (%)” value [12] was 3%. For the same compound, the “Population Membrane Permeable-Phenotype (%)” value [12] was 1%, the “Population Mitochondria Different-Phenotype (%)” value [12] was 33% and the “Population Mitotic Cells (%)” value [12] was 50%. The “Population Normal (%)” value [12] was 96%, the “Population Pyknosed Nuclei (%)” value [12] was 5% and the “Population Tubulin-Different-Phenotype (%)” value [12] was 13%. The “Total Cell Count” value [12] was 508.
